This is a sample that favours compounds with a hit; in the whole collection about 3.7% have one here.
KCNK3 block: human KCNK3 channel inhibitors, primary screen, CHO cells, FluxOR thallium flux, B-score | Potassium channel subfamily K member 3 (Homo sapiens), O14649 | FluxOR fluorescence; stronger effect = lower value | B-score at 10 µM | actives 0.84% (n = 340,000);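 active means B-score under library mean minus 4 SD, starting fluorescence ratio at most library mean plus 5 SD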;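 further: more negative B-score means stronger inhibition of thallium flux through KCNK3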
KCNQ1 inh: inhibitors of human KCNQ1 channel, primary screen, cell-based, thallium flux, high-throughput | B-score at 10 µM | Potassium voltage-gated channel subfamily KQT member 1 (Homo sapiens), P51787 | AID 2642, 2010 | CHO-K1 KCNQ1, FluxOR thallium flux fluorescence; stronger effect = higher value | actives 1.3% (n = 310,000);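 active means compounds whose thallium flux B-score, printed positive for inhibition, exceeds three library SD while starting fluorescence stays within three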;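 further: channel opened by potassium depolarization with thallium stimulus after 20 min compound exposure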
hERG rescue: hERG rescue from dofetilide block, primary screen, cell-based, CHO-hERG, FluxOR thallium flux, dofetilide IC70; Voltage-gated inwardly rectifying potassium channel KCNH2 (Homo sapiens), Q12809; activation (rescue from dofetilide block), less the hit threshold, % at 10 µM; dofetilide IC70 present; actives 0.51% (n = 310,000);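 active means activation above the mean of controls blocked by dofetilide plus 5 SD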;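 further: thallium influx through hERG after potassium depolarization seen as dye fluorescence rise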
KCNQ1 pot: potentiators or activators of KCNQ1 channel, primary screen, cell-based, thallium flux, high-throughput | CHO-K1 KCNQ1, thallium flux FluxOR fluorescence; stronger effect = higher value | actives 0.35% (n = 310,000) | Potassium voltage-gated channel subfamily KQT member 1 (Homo sapiens), P51787 | B-score at 10 µM;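 active means fluorescence ratio B-score, a plate-corrected score, at least three library SD, with initial intensity B-score within 5 SD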
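Assay system: stable KCNQ1 CHO-K1 line; medium: assay buffer, equal DMSO in all wells; timing: 90 min dye loading and 20 min compound exposure, both at room temperature; technique: kinetic FluxOR thallium fluorescence, 10-s 1-Hz baseline, 110-s post-stimulus read; read-out basis: B score of baseline-normalized fluorescence ratio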
KCNK9 block: KCNK9 potassium channel inhibitors, primary screen, HEK293 cells, thallium flux; FluxOR thallium flux fluorescence; stronger effect = lower value; B-score at 10 µM; actives 1.2% (n = 310,000);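 active means ratio B-score over 3 SD below the library mean, with starting fluorescence within 5 SD of its mean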;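 further: negative B-score means less thallium flux so channel inhibition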
Target sequence (Q9NPC2 whole entry, looked up): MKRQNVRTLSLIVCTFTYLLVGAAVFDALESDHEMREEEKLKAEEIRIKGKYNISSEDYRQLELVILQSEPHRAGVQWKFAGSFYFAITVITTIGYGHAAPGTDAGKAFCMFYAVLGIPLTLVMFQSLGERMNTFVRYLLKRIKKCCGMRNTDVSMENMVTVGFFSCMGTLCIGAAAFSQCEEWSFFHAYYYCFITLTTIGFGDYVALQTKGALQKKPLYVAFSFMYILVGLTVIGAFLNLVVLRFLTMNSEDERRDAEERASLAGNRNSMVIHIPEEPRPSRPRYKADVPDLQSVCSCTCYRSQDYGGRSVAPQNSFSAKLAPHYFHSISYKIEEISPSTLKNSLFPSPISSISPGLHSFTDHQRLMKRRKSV
Kir21 inh: inhibitors of mouse Kir2.1 inward-rectifier potassium channel; HEK293-Kir2.1, FluxOR thallium flux fluorescence; stronger effect = lower value; actives 0.85% (n = 310,000); B-score at 10 µM;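 active means fluorescence ratio B-score at or below minus 3 SD of library scores, with starting-brightness B-score within 2 SD, cut at about -4.2 in these data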;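 further: channel flux triggered by added potassium and thallium sulfate stimulus; B-score of peak minus minimum fluorescence over baseline after thallium stimulus; more negative B-score means stronger Kir2.1 block with less thallium influx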
Large screens that a line does not name were inactive.

C=CCn1c(=N)n(CC(O)COc2ccccc2OC)c2ccccc21 (stereo not drawn)	none
CC(OC(=O)C1CCN(c2ccc(C(F)(F)F)cn2)CC1)C(=O)NC1CCCCC1C (stereo not drawn)	none (no result: KCNQ1 inh, hERG rescue, KCNQ1 pot, KCNK9 block, Kir21 inh)
CC(=O)N1CCCc2ccc(NS(=O)(=O)c3ccc(C)c(C)c3)cc21	none
NC(=O)COC(=O)c1oc2ccccc2c1CSc1ccc(Cl)cc1	none
CC1CCN(Cc2c(C(=O)N/N=C/c3ccc(C(C)C)cc3)nnn2-c2nonc2N)CC1	none
O=C(Nc1ccc(Nc2ccncc2)cc1)c1ccc(Nc2ccnc3ccc([N+](=O)[O-])cc23)cc1[N+](=O)[O-]	hERG rescue 13
Cc1ccc(C(=O)Nc2nc(-c3ccccc3)c(-c3ccccc3)o2)cc1	KCNQ1 pot 40
O=C1CCC(=O)N1OCCOc1ccc(Cl)c2ccccc12	KCNQ1 inh 6
CCc1ccccc1NS(=O)(=O)c1cccc2nsnc12	Kir21 inh -5.41
CC1CCCCC1NC(=O)Cn1cnc2sccc2c1=O (stereo not drawn)	none (no result: KCNQ1 inh, hERG rescue, KCNQ1 pot, KCNK9 block, Kir21 inh)
COc1ccc(-c2oc3cccnc3c2C#CCO)cc1	none
O=C(CN1CCOCC1)NNc1nc(-c2ccccc2)c2cc(Br)ccc2n1	KCNQ1 inh 7
CC(C)CCNC(=O)C12CN(Cc3ccccc3)CC1C(c1ccc([N+](=O)[O-])cc1)=NO2 (stereo not drawn)	none
Cc1ccccc1NCN1C(=O)C2CCC(C)(C1=O)C2(C)C (stereo not drawn)	none
Cc1nc2sccn2c1-c1csc(NCc2ccccc2)n1	KCNQ1 inh 6
O=C(O)CN1C(=O)/C(=C\c2cn(CC(=O)N3CCOCC3)c3ccccc23)SC1=S	KCNQ1 inh 6
CC(C)(C)c1ccc(OCCC(=O)Nc2cccc(S(=O)(=O)NC3=NCCCCC3)c2)cc1	none (no result: KCNQ1 inh, hERG rescue, KCNQ1 pot, KCNK9 block, Kir21 inh)
S=C(NCCc1ccccc1)N1CCn2cccc2C1c1cccnc1 (stereo not drawn)	KCNQ1 pot 15
CCc1cc2c(-c3ccccc3)cc(=O)oc2cc1OCC(C)=O	none
Nc1cc(C(=O)c2cccs2)ccc1Cl	KCNK9 block -6.8
CC(=O)Nc1cc(C(F)(F)F)ccc1Oc1cccc(Br)c1	none
Cc1ccn2c(NC(=O)C(C)(C)Oc3ccc(Cl)cc3)c(-c3cccs3)nc2c1	KCNK9 block -7.39
Cc1ccc(S(=O)(=O)Nc2ccccc2C(O)c2ccccc2)cc1 (stereo not drawn)	Kir21 inh -5
COc1ccccc1/C=C(/C(=O)OCC(=O)NCc1ccccc1)c1ccccc1	KCNQ1 inh 7, KCNK9 block -8
CN(C)C(CNC(=O)c1ccc(-c2ccccc2)cc1)c1ccccc1 (stereo not drawn)	KCNQ1 inh 6
COc1ccc(/C=N/NC(=O)Nc2cccc3nsnc23)cc1OC	KCNK9 block -6.58
CCN(CC)CCCNC(=O)c1cc2c(Cl)nc3ccccc3c2s1	none
Cc1cnc(C(=O)OCC(=O)Nc2cc(S(=O)(=O)N3CCOCC3)ccc2Cl)cn1	none (no result: KCNQ1 inh, hERG rescue, KCNQ1 pot, KCNK9 block, Kir21 inh)
COc1ccc(-c2[nH]ncc2N=Nc2cc(C)cc(C)c2)cc1	none
O=C(C1CCC1)N1CCN(c2ccnc3cc(Cl)ccc23)CC1	none
Cc1nn(-c2ccccc2)c(Cl)c1C1C(C#N)=C(N)OC2=C1C(=O)CCC2 (stereo not drawn)	hERG rescue 5.4
CN(C)C(CNC(=O)c1ccc(C(=O)c2ccccc2)cc1)c1ccccc1 (stereo not drawn)	none
CCOc1ccc(CCNC(=O)C2(c3ccccc3)CC2)cc1OCC	Kir21 inh -4.52
O=C(Oc1ccc2ccccc2c1)c1cncc(Br)c1	none
COc1ccc(C(C(=O)NC2CCCCC2)N(Cc2ccco2)C(=O)c2snc(C(N)=O)c2N)cc1 (stereo not drawn)	KCNQ1 inh 9
CCC1CCCCN1C(=S)NC(=O)c1ccc([N+](=O)[O-])cc1 (stereo not drawn)	hERG rescue 16, KCNQ1 pot 18
FC(F)(F)c1cnc(-c2cnc(-c3ccccn3)nc2)c(Cl)c1	none
Cc1cc(C(=O)COc2cc(F)ccc2[N+](=O)[O-])c(C)n1C1CC1	hERG rescue 34
Cc1cc(N=Cc2c(O)n(-c3cccc(Cl)c3)c(=O)c3ccccc23)no1	none
CN(CCCNC(=O)c1cc2c(Cl)nc3ccccc3c2s1)Cc1ccccc1	Kir21 inh -4.97
Cn1ncc(Cl)c1C(=O)Nc1cccc(Cl)c1	none
Cc1ccc(/C=N/N(Cc2ccccc2)c2ccccc2)o1	KCNK9 block -6.8
CCC(=O)Nc1ccc(C(=O)CSc2nc3ccccc3cc2CC)cc1	KCNK9 block -7.2
CC(Oc1ccc(F)cc1)C(=O)Nc1cc(S(=O)(=O)N2CCCCC2)ccc1N1CCOCC1 (stereo not drawn)	none
C/C(=N\OCc1nc2ccccc2c(=O)n1/N=C/c1cc(C)cc([N+](=O)[O-])c1O)c1ccccc1	KCNQ1 inh 9
N#CC1(NC(=O)CSc2nnc(-c3ccccc3F)n2N)CCCCC1	none
COc1cc(C(=S)N2CCCC2)ccc1OCc1ccc(C)cc1	none
CCCCC(=O)Nc1nc(C)c(-c2csc(Nc3cc(Cl)ccc3OC)n2)s1	KCNQ1 inh 7, KCNK9 block -7.5
COc1ccc(-c2cn3nc(SCC(=O)NC4CCCCC4)ccc3n2)cc1	hERG rescue 5.3
CC(C)(C)c1cc(C(=O)NNc2ccc(OC(F)(F)F)cc2)n(Cc2ccccc2)n1	KCNK9 block -8.04
COCCNC(=S)NNc1ccccc1[N+](=O)[O-]	none
Cc1ccc(NCC(=O)Nc2ccc(Br)cc2)cc1C	none
Cc1cc(OCC(=O)OCC(=O)N(C)Cc2ccccc2C)ccc1Cl	none (no result: KCNQ1 inh, hERG rescue, KCNQ1 pot, KCNK9 block, Kir21 inh)
CCCc1nnc(NC(=O)CSc2nnc(-c3ccco3)n2C)s1	none
CCCNC(=O)c1nnsc1S(=O)c1ccc(Cl)cc1 (stereo not drawn)	Kir21 inh -6.1
COc1cccc(-c2nc(CS(=O)(=O)CC(=O)NC3CCCC3)c(C)o2)c1	none
O=C(O)CCSc1nc2ccccc2s1	none
CCCCCCCC(=O)Nc1ccc(C(=O)N/N=C/c2cccc([N+](=O)[O-])c2)cc1	hERG rescue 8.9
CC(C)COc1ccc(-c2nn(-c3ccccc3)cc2/C=C2/SC(=S)N(CC(=O)O)C2=O)cc1	KCNQ1 pot 8
Cc1[nH][nH]c(=O)c1C(c1ccc(-c2ccc(F)cc2)o1)c1c(C)[nH][nH]c1=O	KCNQ1 pot 9, Kir21 inh -5.32
